For assay [1], the system named is MM.1S cells. Briefly: Detection of mitochondrial superoxide. The conditions noted are these: 24 hours; for mitochondrial superoxide induction (rank among six drug candidates): 0.6, 1.25, 2.5 and 5μM. It counts as cell-based, human.
Assay [2] concerns MM.1S cells. Briefly: MTS assay of cell growth in MM.1S cells. It is filed as cell-based, human. Background: Formazan colour is commonly taken as a measure of viable cells.
Assay [3] has as its system ARE/Nrf2 transcriptional activity. Description: ARE/NRF2 luciferase reporter assay in ARE/HepG2/Luciferase reporter cells. It counts as cell-based. The conditions noted are these: 24 hours; for IC50: read-out: IC50 in HepG2 ARE/NRF2 reporter assay, 200μM t-BHQ, compounds 20nM to 10μM. The method in brief: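 HepG2 ARE-luciferase reporter cells (7,000/well) cultured 24 h before test compound; t-BHQ added 30 min later; 24 h at […]; one-step luciferase reagent, luminescence read. Screen: 5μM, 200 or 500μM t-BHQ, two independent runs, Z-scores normalized to mean of compound-treated wells. Dose-response: […] serial dilutions 20nM–10μM plus 200μM t-BHQ; 0.5% DMSO control; percent of DMSO control.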

Assay [4] concerns NRF2 nuclear translocation. Description: NRF2 nuclear translocation high-content screen in HepG2 cells. It is filed as cell-based. To be noted: 0.625-10μM compound + 200μM t-BHQ, 2 hours.
Assay [5] concerns U266 cells. Description: Detection of mitochondrial superoxide. It counts as cell-based, human. The conditions noted are these: 24 hours.
In assay [6] the test system is NRF2 nuclear translocation. Briefly: NRF2 nuclear translocation assay in MM.1S cells. It counts as cell-based, human. To be noted: 2 hours, no t-BHQ. A digest of the protocol: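 MM.1S cells (300,000/well) exposed 2 h to test compound, DMSO or 2 mM N-acetyl-L-cysteine; fixed 4% PFA 30 min, permeabilized/blocked (2% BSA, 0.1% Triton X-100) 30 min; stained with Hoechst 33342 (4ug/mL) and NRF2-Alexa Fluor 488 antibody (1:1000); high-content imaging and image analysis; NRF2 inhibition expressed as Z-scores.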

Assay [7] relates to U266 cells. Briefly: MTS assay of cell growth in U266 cells. It is filed as cell-based, human. To be noted: 5μM single agent, 24, 48 and 72 hours.
Assay [8] relates to U266 cells. Briefly: Viability by DAPI staining. It counts as cell-based, human. The conditions noted are these: 5μM, 24 hours. The method in brief: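 Over 24 hours, U266 cells (RPMI 1640, 10% heat-inactivated FBS, 1% L-glutamine, penicillin-streptomycin; 5% CO2, 37°C) were treated with test compound at 5μM, alone or with 200μM pyocyanin. Vehicle was the negative control and 200μM pyocyanin the positive control. Cells were stained with DAPI, and viability was scored by flow cytometry as percentage DAPI-negative. Mean and SEM are reported.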

Take `Cc1ccc(NC(=O)c2cccc(C(C)(C)C#N)c2)cc1Nc1ccc2ncn(C)c(=O)c2c1` [AZ-628]: the “mitochondrial superoxide induction (rank among six drug candidates)” value in assay [1] is given as “followed by AZ-628”. The cell growth entry in assay [2] (2.5μM and 5μM, 48 hours) was “significant inhibition of cell growth”. In addition, the IC50 in assay [3] worked out at 1000 nM. For the same compound, in assay [4], the “effect on nuclear translocation of NRF2 (ratio of cytoplasmic to nuclear NRF2)” value (from here on “effect … (ratio of cytoplasmic to nuclear NRF2)”) is recorded as “affected nuclear translocation of NRF2”.

For the compound `C=CCc1cccc(/C=N/NC(=O)CN2CCN(Cc3ccccc3)CC2)c1O` [PAC-1], the IC50 in assay [3] came to 2700 nM.

With `O=C1NCCc2[nH]c(-c3ccncc3)cc21` [PHA-767491], in assay [1], the “mitochondrial superoxide induction (rank among six drug candidates)” value is “most potent superoxide inducer”. The cell growth result in assay [2] (2.5μM and 5μM, 48 hours) was “significant inhibition of cell growth”. Also, the IC50 in assay [3] was 2410 nM. Also, the “effect … (ratio of cytoplasmic to nuclear NRF2)” value in assay [4] is given as “affected nuclear translocation of NRF2”.

`Cc1ccc(C(=O)Cn2c3c(sc2=N)CCCC3)cc1` [Pifithrin-α, pifithrin-α]: the IC50 in assay [3] stood at 160 nM.

`Cn1c2cccc(=O)c-2nc2ccccc21` [Pyocyanin, pyocyanin]: the mitochondrial superoxide induction result in assay [1] (serial dilutions 0 to 300μM) is “efficient and dose-dependent induction of mitochondrial superoxide”; in assay [5] (serial dilutions 0 to 300μM), “efficient and dose-dependent induction of mitochondrial superoxide”.

In the case of `N#C/C(=C(/N)Sc1ccc(N)cc1)c1ccccc1C(F)(F)F` [SL-327], in assay [1], the “mitochondrial superoxide induction (rank among six drug candidates)” value is “followed by AZ-628 and SL-327”. In addition, in assay [6], the “effect on nuclear translocation of NRF2” value is recorded as “anticipated inhibitory effect on nuclear translocation of NRF2”. Also, the IC50 in assay [3] turned out to be 310 nM. In addition, the “effect … (ratio of cytoplasmic to nuclear NRF2)” value in assay [4] is given as “affected nuclear translocation of NRF2”.

Consider `CC(C)(C)c1cc(O)ccc1O` [t-BHQ, tert-butylhydroquinone], for which the “induction of NRF2 transcriptional activity” value in assay [3] (200μM or 500μM t-BHQ, HepG2 cells) was “robust induction of NRF2 transcriptional activity”.

Consider brusatol, for which the cell growth entry is on record as “efficiently suppressed growth” in assay [2] (5μM single agent, 24, 48 and 72 hours); “efficiently suppressed growth” in assay [7]. In addition, in assay [8], the “viability (percentage of DAPI-negative viable cells)” value is recorded as “decreased viability”. The mitochondrial superoxide levels result in assay [5] (5μM) was “increased superoxide levels”.

On to vitamin B12, for which the IC50 in assay [3] is 620 nM.

These data come from article PMC9547662 (Investigational new drugs, 2018).
